Screening results deposited in PubChem by several laboratories.
Compounds with a hit are over-represented: about 2.9% of the library has one in this group of screens.
PG9 binder: binds the HIV-1 gp120 antibody PG9; inhibition, % at 6.7 µM; AID 624416; TR-FRET gp120-PG9 antibody binding; hit rate 0.43% among 360,000; in the data active = inhibition above about 8.5%
H9c2 TAG inh: inhibitors of triacylglycerol accumulation; H9c2 cells, Nile Red lipid (TAG) fluorescence; cells loaded with 200 µM oleic acid; inhibition, % at 12.5 µM; hit rate 0.66% among 230,000; AID 651582;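 active = pattern-corrected inhibition of lipid staining of at least 50% with the nuclear-stain viability signal not falling by more than 50%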
T cruzi repl: blocks replication of Trypanosoma cruzi. T. cruzi beta-gal in NIH3T3, luminescence, 90 h. inhibition, % (no concentration beside the values). hit rate 1.4% among 300,000. AID 1885;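 active = mean inhibition across valid replicates above about 55%, limit read from the data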;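 also: signal also drops with host cell toxicity which is not excluded here; higher percent means less beta-gal luminescence so fewer parasites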
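compound dosing = single 50 nL compound addition per well in DMSO | material = NIH/3T3 host cells with β-galactosidase reporter T. cruzi | input = 5,000 host fibroblasts per well | timing = ≥90 h infection period, 3 h prior cell attachment | read-out basis = percent inhibition of parasite-derived β-gal signal | detection = GalScreen β-gal luminescence, detergent lysis, 60 min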
hiPSC survival: hiPSC single-cell survival enhancement; ATPlite luminescence; 100% = ROCK inhibitor wells, 0% = DMSO; hit rate 0.044% among 360,000; survival enhancement, % at 20 µM; in the data active = survival enhancement above about 18%;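 also: cells exposed to compounds for 16 hours before the ATP read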
beta cell repl: inducers of beta-cell replication in MIN6 cells; MIN6 cells proliferation, ATPlite luminescence, 48 h; cells starved in 0.2% serum; 100% = growth in 10% serum; hit rate 0.29% among 330,000; proliferation, % at 10 µM;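 active = compounds whose signal lies at least 3.5 SD above the mean of all wells on their plate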
Rev-erbA mod: modulates human Rev-erb alpha binding to DNA | P20393 | Rev-erbα–FITC-DNA binding, fluorescence polarization, 90 min | activity, % at 10 µM | hit rate 0.79% among 370,000 | AID 1259318;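 active = activity above about 14%, limit read from the data; passing the limit was not always enough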
Target sequence (P20393 whole entry, looked up): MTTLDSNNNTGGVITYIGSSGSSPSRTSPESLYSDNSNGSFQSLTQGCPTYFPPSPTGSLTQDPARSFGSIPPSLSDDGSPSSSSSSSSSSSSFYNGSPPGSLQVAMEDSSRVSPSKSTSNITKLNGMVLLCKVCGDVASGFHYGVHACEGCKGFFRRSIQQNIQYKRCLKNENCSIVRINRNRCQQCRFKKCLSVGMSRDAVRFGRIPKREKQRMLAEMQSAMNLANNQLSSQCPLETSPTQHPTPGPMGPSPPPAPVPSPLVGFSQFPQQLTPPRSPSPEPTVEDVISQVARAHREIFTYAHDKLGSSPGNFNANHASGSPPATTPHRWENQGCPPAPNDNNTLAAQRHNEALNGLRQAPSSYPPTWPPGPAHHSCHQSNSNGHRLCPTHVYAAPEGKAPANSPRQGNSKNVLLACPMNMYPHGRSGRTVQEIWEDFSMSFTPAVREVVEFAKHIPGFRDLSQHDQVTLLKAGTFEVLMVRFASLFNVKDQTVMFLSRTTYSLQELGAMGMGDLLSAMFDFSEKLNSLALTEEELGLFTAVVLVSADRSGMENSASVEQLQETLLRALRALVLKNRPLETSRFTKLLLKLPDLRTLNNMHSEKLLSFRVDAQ
NR1D1 mod conf: Rev-erb alpha (human) modulation, hit confirmation. shares compounds with Rev-erbA mod. Rev-erb alpha FITC-DNA binding, fluorescence polarization, 90 min. hit rate 61% among 3,000. activation, % at 25 µM;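 active = activation at or above a set limit, or at least 3 SD above the negative control mean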
RORg DNA counter: RORgamma DNA-binding activity, dose-response counter-screen; shares compounds with Rev-erbA mod; purified RORgamma protein-FITC-DNA binding, fluorescence polarization; IC50, µM; hit rate 8% among 910; AID 1259320;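 active = Compounds whose fitted half-maximal concentration for disrupting protein-DNA binding is below 10 micromolar; the record names Rev-erb in its text, so the target is in doubt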
Each line names hits and unclear results; the compound was inactive in the other large screens (follow-up assays come after a bar, where shown).

CSCC[C@H](NS(=O)(=O)c1ccc(C)cc1)C(=O)N1CCC(C(=O)N[C@@H](Cc2ccccc2)C(=O)O)CC1	none (no result: H9c2 TAG inh)
COC(=O)c1ccccc1NC(=S)NC(NC(=O)COc1ccccc1)C(Cl)(Cl)Cl (stereo unspecified)	none
COc1cccc(C(=O)Oc2cc(N)n(S(=O)(=O)c3ccc(C)cc3)n2)c1OC	none
O=C(CSc1ncnc2c1oc1ccccc12)Nc1nccs1	Rev-erbA mod 31.6 | NR1D1 mod conf 25.1
O=C(NCCN1CCOCC1)c1ccccc1Cl	none (no result: H9c2 TAG inh)
COc1ccc(-c2cc(C(F)(F)F)c(C#N)c(SCC(=O)Nc3nc(C)co3)n2)cc1	Rev-erbA mod 47 (no result: PG9 binder, H9c2 TAG inh) | NR1D1 mod conf 43 | RORg DNA counter inactive
N#CC(C(=O)NCCc1ccccc1)c1nc2ccccc2nc1N1CCCCC1 (stereo unspecified)	Rev-erbA mod 36 | NR1D1 mod conf inactive
Cc1cccc(N(C(=O)c2snc(C(N)=O)c2N)C(C(=O)NCC2CCCO2)c2ccc(N(C)C)cc2)c1 (stereo unspecified)	Rev-erbA mod 46 (no result: H9c2 TAG inh) | NR1D1 mod conf inactive
COc1ccc(Cl)cc1-c1cc(C(=O)Nc2ccc(F)cc2)[nH]n1	Rev-erbA mod 67 (no result: T cruzi repl, beta cell repl) | NR1D1 mod conf 48 | RORg DNA counter inactive
CCN1C(=O)CSC1=NC12CC3CC(CC(C3)C1)C2	Rev-erbA mod 49 (no result: H9c2 TAG inh) | NR1D1 mod conf 58 | RORg DNA counter inactive
CC/C(=N\Nc1ccccc1[N+](=O)[O-])c1ccc(O)cc1	Rev-erbA mod 15 (no result: H9c2 TAG inh) | NR1D1 mod conf inactive
COc1ccc(-c2c(C#Cc3ccsc3)c3cc(-c4ccc5c(c4)OCO5)ccc3n2C)cc1	Rev-erbA mod 21 (no result: H9c2 TAG inh, T cruzi repl) | NR1D1 mod conf 30
COC(=O)c1ccc(NC(=O)c2cn(-c3ccccc3)nc2-c2ccncc2)cc1	T cruzi repl 56, Rev-erbA mod 289 | NR1D1 mod conf 254 | RORg DNA counter inactive
C[n+]1cc(C(=O)N2CCCCC2)ccc1/C=C/c1c[nH]c2ccccc12	Rev-erbA mod 74.7 | NR1D1 mod conf 57.6 | RORg DNA counter inactive
CCOc1ccc(-n2c(SCC(=O)Nc3ccc(OC)cc3)nc3c(c2=O)SCC3)cc1	none
Cc1c(C)n(CCN(C)C)c2ccc(C(=O)OCCN(C)C)cc12	none (no result: beta cell repl)
Cc1ccc2[nH]cc(/C=C/c3cc[n+](C)cc3)c2c1	T cruzi repl 59, Rev-erbA mod 232 (no result: H9c2 TAG inh) | NR1D1 mod conf 142 | RORg DNA counter inactive
CCOC(=O)c1sc(=NC(=O)c2ccc(OC(C)C)cc2)n(C)c1C	Rev-erbA mod 44 | NR1D1 mod conf 38 | RORg DNA counter 4.4
C=CCC[C@@H](Cc1ccc(F)cc1)C(=O)OC[C@H](C)NC(=O)[C@@H](CC=C)CC(=O)N(CCO)Cc1ccccc1	Rev-erbA mod 13 (no result: T cruzi repl) | NR1D1 mod conf inactive
COc1ccc2oc(C(=O)Nc3nc4ccc(S(C)(=O)=O)cc4s3)c(C)c2c1	Rev-erbA mod 31 | NR1D1 mod conf inactive
Cc1ccc2c(c1)sc(=NC(=O)c1cccs1)n2C	Rev-erbA mod 43 | NR1D1 mod conf inactive
Fc1cccc(CN(C2=NCCN2)c2c(Cl)cccc2Cl)c1	none (no result: T cruzi repl)
COc1ccc(Cl)cc1-c1nc(-c2ccncc2)no1	Rev-erbA mod 30 | NR1D1 mod conf inactive
c1ccc(COc2cccc(CNCc3ccccn3)c2)cc1	none
CCN1CCN(c2ccc(S(=O)(=O)N3CCCCC3)cc2NC(=O)c2ccc(F)cc2)CC1	none (no result: H9c2 TAG inh)
O=C(N=Nc1c(O)[nH]c2ccc([N+](=O)[O-])cc12)c1ccccc1Cl	none
Cc1ccc2c(c1)S(=O)(=O)c1ccc3ccccc3c1N2	Rev-erbA mod 32 (no result: T cruzi repl, beta cell repl) | NR1D1 mod conf 15
Cc1cc(Oc2ccc(Cl)cc2)nc(-c2ccccc2O)n1	none
Cc1ccc(OCC(=O)Nc2ccc(Cl)cc2)c(-n2nc3ccccc3n2)c1	Rev-erbA mod 69 (no result: H9c2 TAG inh) | NR1D1 mod conf inactive
CC(=O)c1cc2c(cc1N/C(=N/S(=O)(=O)c1ccc(C)cc1)c1ccc(Cl)cc1)OCO2	Rev-erbA mod 91.8 (no result: H9c2 TAG inh) | NR1D1 mod conf 57.3 | RORg DNA counter inactive
O=C(NCc1ccco1)c1ccc(Cn2c(=O)c3sccc3n(Cc3cccc(F)c3)c2=O)cc1	Rev-erbA mod 34 | NR1D1 mod conf 37 | RORg DNA counter inactive
CCOC(=O)c1c(NC(=S)NCCc2ccccc2)sc2c1CC(C(C)C)OC2 (stereo unspecified)	Rev-erbA mod 26 | NR1D1 mod conf 25
COC(=O)[C@@]12C[C@@H](CC(=O)NCC34CC5CC(CC(C5)C3)C4)C(=O)N(Cc3cccc4ccccc34)C1=CCC(C)(C)C2	none (no result: H9c2 TAG inh, T cruzi repl, hiPSC survival, beta cell repl)
CCOc1ccc(NC(=O)CCSc2ccc(C)cc2)cc1	none
CN1C(c2ccccc2)CC(C)(O)CC1c1ccccc1 (stereo unspecified)	none (no result: H9c2 TAG inh, T cruzi repl, hiPSC survival, beta cell repl)
C[C@H](CO)N1C[C@H](C)[C@H](CN(C)S(=O)(=O)c2cccs2)Oc2ncc(-c3cc4ccccc4o3)cc2C1=O	none (no result: T cruzi repl, beta cell repl)
O=C(c1ccc(Cn2c(=O)[nH]c3ccccc3c2=O)cc1)N1CCN(c2ccc(Cl)cc2)CC1	none
COc1cccc(N2CCN(c3ccc4nnc(CCC(=O)Nc5cccc(C(C)=O)c5)n4n3)CC2)c1	Rev-erbA mod 27 (no result: H9c2 TAG inh) | NR1D1 mod conf inactive
Cc1cc(C)n2nc(CC(=O)NC3CCCCCCC3)nc2n1	none (no result: PG9 binder, H9c2 TAG inh)
COc1cc(NC(=O)c2cc(C)on2)cc(OC)c1OC	none (no result: PG9 binder, H9c2 TAG inh)
CCC(=O)N=c1sc2c(OC)ccc(OC)c2n1C	Rev-erbA mod 46.9 | NR1D1 mod conf 29.7 | RORg DNA counter inactive
Cc1ccc(OCC(=O)N(Cc2ccccc2)c2c(N)n(Cc3ccccc3)c(=O)[nH]c2=O)c(C)c1	none
O=C(CSc1nc2ccccc2c(=O)n1Cc1ccco1)NCc1ccccc1	none (no result: H9c2 TAG inh)
COc1cc(OC)cc(C(=O)Nc2nc3ccc(S(C)(=O)=O)cc3s2)c1	Rev-erbA mod 33 (no result: H9c2 TAG inh) | NR1D1 mod conf 21
CN(C)c1ccc(/C=C(\C#N)C(=O)OCC(=O)N(C)C2CCS(=O)(=O)C2)cc1 (stereo unspecified)	Rev-erbA mod 20 (no result: T cruzi repl) | NR1D1 mod conf 16
CC1(C)Cc2nc3sc4c(OCc5ccccc5)ncnc4c3cc2CO1	Rev-erbA mod 38 | NR1D1 mod conf 20
CC(Sc1nnc(CN2CCCC2)n1Cc1ccccc1)C(=O)Nc1ccc(F)c(F)c1F (stereo unspecified)	none (no result: T cruzi repl, beta cell repl)
Cc1ccc(-c2nnc(N3CCN(C(=O)CSc4ncn[nH]4)CC3)c3ccccc23)cc1	none (no result: T cruzi repl)
CC/C(=N\Nc1ccc([N+](=O)[O-])cc1[N+](=O)[O-])c1ccc(O)cc1	none (no result: H9c2 TAG inh)
COC(=O)c1c(NC(=O)c2ccccc2)sc(C(=O)c2ccccc2)c1C	Rev-erbA mod 27.3 | NR1D1 mod conf inactive
Cc1ccc(N2CCN(S(=O)(=O)N3CCOCC3)CC2)cc1C	none
CC1CN(CCOCCSc2ccccc2)CC(C)O1 (stereo unspecified)	none
COc1ccc(CNC(=O)COC(=O)CN2C(=O)C(C)Oc3ccc(C)cc32)cc1 (stereo unspecified)	none (no result: H9c2 TAG inh)
CCOC(=O)C1CCN(S(=O)(=O)c2cccc3nonc23)CC1	none
CCc1nc(SCC(=O)Nc2nccs2)c2oc3ccccc3c2n1	Rev-erbA mod 15.1 | NR1D1 mod conf 18.0
O=C(CCl)N1c2ccccc2Oc2ccc3ccccc3c21	Rev-erbA mod 15 (no result: T cruzi repl, beta cell repl) | NR1D1 mod conf inactive
